From ChEMBL document CHEMBL1781906, “New quinolin-4-yl-1,2,3-triazoles carrying amides, sulphonamides and amidopiperazines as potential antitubercular agents” (2011)
Values after ≈ are worked out from the molar mass of the structure shown.

Experiments:
Type in all cases: functional
[1] = test system: Mycobacterium tuberculosis; assay: Antimycobacterial activity against Mycobacterium tuberculosis H37Rv ATCC 27294 after 7 days by resazurin method; conditions: H37Rv ATCC 27294, 168 h
How it was run: (§1)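 H37Rv was grown in Middlebrook 7H9 broth with 10% OADC, diluted to McFarland 2 in the same medium, and added to fresh medium in 96-well plates with compound. Compounds were tested at 1, 10 and 100. The dye turned pink in controls after […] at 37 °C.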

Staphylococcus aureus = assay: Antibacterial activity against Staphylococcus aureus ATCC 25923 after 18 to 24 hrs by serial plate dilution method
Pseudomonas aeruginosa = assay: Antibacterial activity against Pseudomonas aeruginosa ATCC 27853 after 18 to 24 hrs by […]
Streptococcus pyogenes = assay: Antibacterial activity against Streptococcus pyogenes after 18 to 24 hrs by serial plate dilution method
[2] = test system: Mycolicibacterium fortuitum; assay: Antimycobacterial activity against Mycobacterium fortuitum ATCC 19542 after 7 days by resazurin method; conditions: ATCC 19542, 168 h
How it was run: (§2)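 MIC was determined by resazurin microplate assay. Resazurin turns from blue to pink when reduced by viable cells, and wells with no colour change were scored as inhibited. Isoniazid and rifampicin were reference drugs.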

Escherichia coli = assay: Antibacterial activity against Escherichia coli ATCC 25922 after 18 to 24 hrs by […]
[3] = test system: Mycobacterium tuberculosis; assay: Antimycobacterial activity against Mycobacterium tuberculosis H37Rv ATCC 27294 assessed as inhibition of bacterial growth at 1 to 100 ug/ml after 7 days by resazurin method; how it was run: as §1
Klebsiella pneumoniae = assay: Antibacterial activity against Klebsiella pneumoniae after 18 to 24 hrs by […]
[4] = test system: Mycolicibacterium smegmatis; assay: Antimycobacterial activity against Mycobacterium smegmatis ATCC 19420 after 7 days by resazurin method; conditions: ATCC 19420, 168 h; how it was run: as §2

| SMILES | MIC [1] | MIC (Staphylococcus aureus) | MIC (Pseudomonas aeruginosa) | MIC (Streptococcus pyogenes) | MIC [2] | MIC (Escherichia coli) | inhibition (INH) [3] | MIC (Klebsiella pneumoniae) | MIC [4] |
| --- | --- | --- | --- | --- | --- | --- | --- | --- | --- |
| COc1ccc2nc(C)cc(-n3cc(CN4CCN(C(C)=O)CC4)nn3)c2c1 | 0.625 µg/mL (≈ 1.64 µM) | 0.4 µg/mL (≈ 1.05 µM) | 0.2 µg/mL (≈ 0.526 µM) | 0.2 µg/mL (≈ 0.526 µM) | 100 µg/mL (≈ 263 µM) | 0.1 µg/mL (≈ 0.263 µM) | 95% | 0.1 µg/mL (≈ 0.263 µM) | 10 µg/mL (≈ 26.3 µM) |
| CCc1ccc(C(=O)NCc2cn(-c3cc(C)nc4ccc(OC)cc34)nn2)cc1 | 100 µg/mL (≈ 249 µM) | 3.12 µg/mL (≈ 7.77 µM) | 6.25 µg/mL (≈ 15.6 µM) | 3.12 µg/mL (≈ 7.77 µM) | 100 µg/mL (≈ 249 µM) | 3.12 µg/mL (≈ 7.77 µM) | 80% | 3.12 µg/mL (≈ 7.77 µM) | 100 µg/mL (≈ 249 µM) |
| COc1ccc2nc(C)cc(-n3cc(CNC(=O)c4ccc(F)cc4)nn3)c2c1 | 0.625 µg/mL (≈ 1.6 µM) | 0.8 µg/mL (≈ 2.04 µM) | 0.2 µg/mL (≈ 0.511 µM) | 0.2 µg/mL (≈ 0.511 µM) | 100 µg/mL (≈ 255 µM) | 0.2 µg/mL (≈ 0.511 µM) | 90% | 0.2 µg/mL (≈ 0.511 µM) | 10 µg/mL (≈ 25.5 µM) |
| COc1ccc2nc(C)cc(-n3cc(CNC(=O)C4CC4)nn3)c2c1 | 1 µg/mL (≈ 2.96 µM) | 0.4 µg/mL (≈ 1.19 µM) | 1.6 µg/mL (≈ 4.74 µM) | 0.4 µg/mL (≈ 1.19 µM) | 100 µg/mL (≈ 296 µM) | 0.4 µg/mL (≈ 1.19 µM) | 90% | 0.2 µg/mL (≈ 0.593 µM) | 100 µg/mL (≈ 296 µM) |
| CCc1ccc(C(=O)N2CCN(Cc3cn(-c4cc(C)nc5ccc(OC)cc45)nn3)CC2)cc1 | 100 µg/mL (≈ 213 µM) | 6.25 µg/mL (≈ 13.3 µM) | 6.25 µg/mL (≈ 13.3 µM) | 6.25 µg/mL (≈ 13.3 µM) | 100 µg/mL (≈ 213 µM) | 3.12 µg/mL (≈ 6.63 µM) | – | 3.12 µg/mL (≈ 6.63 µM) | 100 µg/mL (≈ 213 µM) |
| COc1ccc2nc(C)cc(-n3cc(CN4CCN(C(=O)C5CCC5)CC4)nn3)c2c1 | 10 µg/mL (≈ 23.8 µM) | 1.6 µg/mL (≈ 3.8 µM) | 0.8 µg/mL (≈ 1.9 µM) | 1.6 µg/mL (≈ 3.8 µM) | 100 µg/mL (≈ 238 µM) | 1.6 µg/mL (≈ 3.8 µM) | 90% | 3.12 µg/mL (≈ 7.42 µM) | 100 µg/mL (≈ 238 µM) |
| COc1ccc2nc(C)cc(-n3cc(CNS(=O)(=O)c4ccc(Cl)c(Cl)c4)nn3)c2c1 | 100 µg/mL (≈ 209 µM) | 1.6 µg/mL (≈ 3.34 µM) | 12.5 µg/mL (≈ 26.1 µM) | 3.12 µg/mL (≈ 6.52 µM) | 100 µg/mL (≈ 209 µM) | 12.5 µg/mL (≈ 26.1 µM) | – | 3.12 µg/mL (≈ 6.52 µM) | 100 µg/mL (≈ 209 µM) |
| COc1ccc2nc(C)cc(-n3cc(CN4CCN(C(=O)c5ccccc5)CC4)nn3)c2c1 | 10 µg/mL (≈ 22.6 µM) | 0.8 µg/mL (≈ 1.81 µM) | 0.4 µg/mL (≈ 0.904 µM) | 0.8 µg/mL (≈ 1.81 µM) | 100 µg/mL (≈ 226 µM) | 0.4 µg/mL (≈ 0.904 µM) | 85% | 0.4 µg/mL (≈ 0.904 µM) | 100 µg/mL (≈ 226 µM) |
| COc1ccc2nc(C)cc(-n3cc(CN4CCN(C(=O)c5ccccc5F)CC4)nn3)c2c1 | 1 µg/mL (≈ 2.17 µM) | 0.8 µg/mL (≈ 1.74 µM) | 3.12 µg/mL (≈ 6.78 µM) | 0.4 µg/mL (≈ 0.869 µM) | 100 µg/mL (≈ 217 µM) | 1.6 µg/mL (≈ 3.47 µM) | 90% | 1.6 µg/mL (≈ 3.47 µM) | 5 µg/mL (≈ 10.9 µM) |
| COc1ccc2nc(C)cc(-n3cc(CNC(=O)c4ccccc4Cl)nn3)c2c1 | 10 µg/mL (≈ 24.5 µM) | 1.6 µg/mL (≈ 3.92 µM) | 6.25 µg/mL (≈ 15.3 µM) | 3.12 µg/mL (≈ 7.65 µM) | 100 µg/mL (≈ 245 µM) | 3.12 µg/mL (≈ 7.65 µM) | 80% | 3.12 µg/mL (≈ 7.65 µM) | 100 µg/mL (≈ 245 µM) |
| COc1ccc2nc(C)cc(-n3cc(CN4CCN(C(=O)c5ccc(C)cc5)CC4)nn3)c2c1 | 100 µg/mL (≈ 219 µM) | 6.25 µg/mL (≈ 13.7 µM) | 12.5 µg/mL (≈ 27.4 µM) | 6.25 µg/mL (≈ 13.7 µM) | 100 µg/mL (≈ 219 µM) | 6.25 µg/mL (≈ 13.7 µM) | – | 12.5 µg/mL (≈ 27.4 µM) | 100 µg/mL (≈ 219 µM) |
| COc1ccc(C(=O)NCc2cn(-c3cc(C)nc4ccc(OC)cc34)nn2)cc1 | 0.625 µg/mL (≈ 1.55 µM) | 0.8 µg/mL (≈ 1.98 µM) | 0.4 µg/mL (≈ 0.991 µM) | 0.4 µg/mL (≈ 0.991 µM) | 10 µg/mL (≈ 24.8 µM) | 0.1 µg/mL (≈ 0.248 µM) | 95% | 0.1 µg/mL (≈ 0.248 µM) | 5 µg/mL (≈ 12.4 µM) |
| COc1ccc2nc(C)cc(-n3cc(CNC(=O)C4CCC4)nn3)c2c1 | 10 µg/mL (≈ 28.5 µM) | 1.6 µg/mL (≈ 4.55 µM) | 0.8 µg/mL (≈ 2.28 µM) | 0.8 µg/mL (≈ 2.28 µM) | 100 µg/mL (≈ 285 µM) | 1.6 µg/mL (≈ 4.55 µM) | 85% | 1.6 µg/mL (≈ 4.55 µM) | 100 µg/mL (≈ 285 µM) |
| COc1ccc2nc(C)cc(-n3cc(CNS(=O)(=O)c4ccccc4C(F)(F)F)nn3)c2c1 | 1 µg/mL (≈ 2.09 µM) | 0.8 µg/mL (≈ 1.68 µM) | 0.4 µg/mL (≈ 0.838 µM) | 0.4 µg/mL (≈ 0.838 µM) | 10 µg/mL (≈ 20.9 µM) | 0.2 µg/mL (≈ 0.419 µM) | 90% | 0.4 µg/mL (≈ 0.838 µM) | 100 µg/mL (≈ 209 µM) |
| COc1ccc2nc(C)cc(-n3cc(CNS(=O)(=O)c4ccc(C)cc4)nn3)c2c1 | 10 µg/mL (≈ 23.6 µM) | 3.12 µg/mL (≈ 7.37 µM) | 6.25 µg/mL (≈ 14.8 µM) | 6.25 µg/mL (≈ 14.8 µM) | 100 µg/mL (≈ 236 µM) | 6.25 µg/mL (≈ 14.8 µM) | 85% | 6.25 µg/mL (≈ 14.8 µM) | 100 µg/mL (≈ 236 µM) |
